A selection: hits, their analogues and other compounds. The true share with any hit is near 2.3%.
PREPL inh = inhibits the human prolyl oligopeptidase-like enzyme. recombinant PREPL, fluorescence polarization activity-based probe. actives 0.68% (n = 320,000). Q4J6C6. inhibition, % at 5.96 µM; in the data active = inhibition above about 43%;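 note: 0% = enzyme with DMSO and 100% = wells lacking enzyme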
Target sequence (Q4J6C6 whole entry, looked up): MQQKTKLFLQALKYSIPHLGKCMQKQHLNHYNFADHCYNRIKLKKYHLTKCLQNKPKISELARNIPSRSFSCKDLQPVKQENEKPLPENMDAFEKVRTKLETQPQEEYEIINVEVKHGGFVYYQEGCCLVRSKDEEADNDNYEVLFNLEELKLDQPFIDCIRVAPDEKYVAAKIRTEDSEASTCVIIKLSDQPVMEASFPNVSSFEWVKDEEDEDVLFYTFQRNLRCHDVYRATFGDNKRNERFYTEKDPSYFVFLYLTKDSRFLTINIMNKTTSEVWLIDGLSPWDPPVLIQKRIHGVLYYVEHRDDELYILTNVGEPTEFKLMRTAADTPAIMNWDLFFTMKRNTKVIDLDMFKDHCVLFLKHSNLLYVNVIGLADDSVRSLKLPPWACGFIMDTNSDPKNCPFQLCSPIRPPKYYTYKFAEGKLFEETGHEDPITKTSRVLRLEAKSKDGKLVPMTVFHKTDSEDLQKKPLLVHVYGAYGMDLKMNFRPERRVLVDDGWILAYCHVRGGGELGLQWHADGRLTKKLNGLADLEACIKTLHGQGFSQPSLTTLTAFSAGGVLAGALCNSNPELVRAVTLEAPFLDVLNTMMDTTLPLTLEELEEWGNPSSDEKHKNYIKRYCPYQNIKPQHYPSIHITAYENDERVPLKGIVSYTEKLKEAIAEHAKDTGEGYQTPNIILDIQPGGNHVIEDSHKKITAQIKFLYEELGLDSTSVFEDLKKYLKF
UBC13 inh = blocks human UBC13 polyubiquitin chain formation. actives 0.47% (n = 330,000). P61088. inhibition, % at 20 µM. TR-FRET; in the data active = inhibition above about 45%, passing the limit was not always enough
Fh CTSL1 inh = counter-screen for PFM18AAP inhibitors: inhibitors of F. hepatica cathepsin L1; recombinant F. hepatica cathepsin L1, Z-Leu-Arg-MCA fluorescence; inhibition, % at 5.96 µM; actives 0.49% (n = 300,000);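 active = inhibition above the mean of all tested compounds plus 3 SD, set per screening campaign, cut at about 17% in these data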;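 note: 0% = plate median of test compound wells and 100% = 1 µM Z-Phe-Ala-diazomethylketone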
UCH37 DUB inh = human UCH37 deubiquitinating enzyme inhibition. purified proteasome/UCH37, Ub-AMC cleavage fluorescence. inhibition, % (no concentration beside the values). actives 0.33% (n = 330,000);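 active = mean inhibition over replicate wells above about 20%, limit read from the data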;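 note: 0% = compound-free wells with enzyme and 100% = wells lacking proteasome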
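system = Proteasome-associated human UCH37 deubiquitinase | amount = 0.15 nM proteasome as dispensed | medium = pH 7.4 Tris-HCl (50 mM) with ovalbumin, ATP-MgCl2, DTT | incubation = 30 min preincubation with enzyme, 25 min cleavage at room temperature | detection = AMC fluorescence 355/460 nm | read-out basis = percent inhibition | controls = no-proteasome and no-compound wells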
PP1 inh = PP1-alpha (human) inhibition in PP5 counter-screen; AID 2235; purified PP1alpha, OMFP fluorescence; actives 0.9% (n = 320,000); inhibition, % at 6.7 µM;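 active = inhibition above the mean inhibition of all tested compounds plus 3 SD, computed separately for each screening campaign, cut at about 15% in these data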
PP5 primary = inhibitors of human protein phosphatase 5 (PP5); purified PP5c, OMFP substrate fluorescence; inhibition, % at 6.7 µM; actives 0.18% (n = 320,000); AID 1987;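 active = inhibition above the campaign's mean inhibition across all tested compounds plus 3 SD, cut at about 9.5% in these data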;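 note: 0% = DMSO only and 100% = 100 µM cantharidin control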
Active calls of the source: *; nt = no result given.

SMILES	PREPL inh	UBC13 inh	Fh CTSL1 inh	UCH37 DUB inh	PP1 inh	PP5 primary
COc1ccc(C(CNC(=O)c2cc3ccccc3o2)N2CCCC2)cc1 (stereo not given)	16	6	nt	0	-3	2
CC(C)C[C@H]1CN=C(Nc2ccccc2)N1CC1CCCCCC1	27	43	20*	-1	4	1
O=C(c1ccc(-c2cc3ccccc3oc2=O)cc1)N1CCN(c2ccc(Cl)cc2[N+](=O)[O-])CC1	-4	-19	4	3	16*	4
CCOC(=O)c1c(C)n(CC)c2ccc(OC(=O)c3ccc([N+](=O)[O-])cc3)cc12	49*	-5	-2	2	-1	2
CC1CCN(S(=O)(=O)c2ccc(C(=O)Nc3nnc(C4=COCCO4)o3)cc2)CC1	-3	-15	0	10	12	5
COc1ccc(-c2n[nH]c3c2CN(C(=O)c2ccc(OC)c(OC)c2)CC3)cc1	5	3	34*	0	1	2
Cc1cc(C(=O)c2ccccc2)c(NC(=O)CCl)s1	-1	6	18*	1	3	4
CC(=NNC(N)=O)c1ccc(Cl)s1	nt	nt	nt	4	nt	nt
COc1ccc(C(=O)Nn2c(SCc3cccc([N+](=O)[O-])c3)nc3ccccc3c2=O)cc1	-10	43	-2	3	5	1
CCOC(=O)C(C(=O)OCC)N(C#N)c1nc(C)cc(C)n1	7	-3	21*	1	-4	0
CCOC(=O)C(C#N)=NNc1ccccc1OC	nt	nt	nt	2	nt	nt
COC(=O)c1sc(SC)c(S(=O)(=O)C(C)C)c1NN=C(C#N)C(=O)c1ccccc1	nt	nt	nt	16	nt	nt
COc1cccc(C2C3=C(N=c4s/c(=C\c5cccc(O)c5)c(=O)n42)c2ccccc2CC3)c1OC (stereo not given)	4	-18	-2	nt	1	4
COc1cc(C=NNC(=O)c2ccncc2)ccc1OC(=O)c1ccc([N+](=O)[O-])cc1	nt	nt	nt	5	nt	nt
CNc1oc(Cc2ccccc2)nc1S(=O)(=O)c1ccccc1	2	-2	22*	2	-1	-1
COc1ccc(/C=N/NC(=O)c2nc(-c3ccccc3)n(-c3ccccc3)n2)c(O)c1	3	0	-1	nt	16*	0
COc1cc(/C=C2\C(=N)N3N=C(S(=O)(=O)CC(C)C)SC3=NC2=O)ccc1OC(=O)c1ccco1	49*	-4	-1	nt	-3	-2
O=c1cc(-c2cccc([N+](=O)[O-])c2)[nH][nH]1	3	-22	1	7	-3	-3
NC(N)=NN=Cc1ccc(OS(=O)(=O)c2ccccc2)cc1	nt	nt	nt	4	nt	nt
Oc1c(Br)cc(Br)cc1C=Nc1ccc2[nH]ncc2c1	3	-3	2	-11	90*	2
O=C(NCc1ccccc1)c1ccc2c(=O)n(CC3CCCO3)c(=S)[nH]c2c1 (stereo not given)	11	8	-1	1	1	2
O=C(/C=C/Nc1ccc([N+](=O)[O-])cc1)c1ccc(Br)cc1	15	1	17*	nt	3	3
COC(=O)c1c(NC(=O)C(=O)NCCCN2CCOCC2)sc2c1CCC2	2	6	23*	5	-4	3
O=C(Nc1ccccc1)Nc1cccc(NC(=O)Nc2ccccc2)c1F	2	-2	1	3	16*	2
Nc1nc(NC(=O)c2ccc(F)cc2)ns1	-11	-2	-1	27*	-3	-2
SMILES	PREPL inh	UBC13 inh	Fh CTSL1 inh	UCH37 DUB inh	PP1 inh	PP5 primary
O=C(Nc1ccc(Cl)cc1)c1ccc2c(c1)S(=O)(=O)c1ccccc1C2=O	-5	-8	-1	28*	1	1
COc1ccccc1NC(=O)c1cnc(SCC(=O)NCCc2ccccc2)n(C)c1=O	2	21	0	-90	-6	-1
N#C/C(=C(/O)CSc1ccccc1C(=O)O)c1nc2ccccc2s1	5	-8	5	21*	14	0
CCOc1cc(/C=C2\C(=O)N(c3cccc(C(=O)O)c3)N=C2C(F)(F)F)ccc1OCC(=O)Nc1ccccc1OC	4	-12	3	nt	17*	-1
CC(C)N1CCc2c(sc(NC(=S)NC(=O)c3ccccc3)c2C#N)C1	62*	-35	1	4	-1	2
Cc1cccc(C)c1NC(=O)CN(C)CC(=O)Nc1ccccc1Oc1ccccc1	4	10	-1	28*	2	2
CSCCC(NC(=O)c1ccc([N+](=O)[O-])cc1Cl)C(=O)OCC(=O)NC1CCCC(C)C1C (stereo not given)	2	-1	-1	3	0	4
O=C(CSc1nnnn1-c1ccccc1)CC(=O)Nc1ccc(Cl)cc1	-5	-13	24*	2	4	2
COc1ccc(OCC(=O)O/N=C(\N)Cc2ccc(Cl)cc2)cc1	-9	3	30*	3	3	4
O=C(O)CN1C(=O)/C(=C/c2ccsc2)SC1=S	2	3	2	12	-3	-1
O=C(CN1CCN(Cc2ccccc2)CC1)Nc1ccc([N+](=O)[O-])cc1C(=O)Nc1ccccc1F	43*	2	2	4	0	2
O=C(O)C1=CC(=C(c2ccc(O)c(C(=O)O)c2)c2ccc(O)c(C(=O)O)c2)C=CC1=O	80*	nt	7	nt	82*	-1
COc1cccc(NS(=O)(=O)c2cc3c(cc2C)N(C)CCO3)c1	4	0	1	4	1	4
Cn1cccc1C=NN1CCN(Cc2cccc3ccccc23)CC1	nt	nt	nt	5	nt	nt
Nc1nonc1-n1nnc(C(=O)N/N=C/c2cc(Cl)ccc2O)c1CN1CCCCCC1	4	-14	-2	nt	16*	2
COCCNC(=O)C(c1ccc(C)o1)N(C(=O)c1snc(C(N)=O)c1N)c1ccc(C)cc1 (stereo not given)	24	36	-1	-47	2	4
COc1ccc(CNC(=O)C2(CC3CC(c4ccccc4)=NO3)CCN(C(=O)C3(C)CC3)CC2)cc1 (stereo not given)	12	6	4	0	-1	0
CCCCCC1CC(=NO)C=C(C)C1C(=O)OC (stereo not given)	nt	nt	nt	3	nt	nt
Cc1ccc(O)c(CNc2ccccn2)c1	-8	4	-2	-1	1	1
CC(=NNC(=O)c1ccc(Br)cc1)C1C(=O)c2ccccc2C1=O	nt	nt	nt	11	nt	nt
Fc1ccc(CON=CC2=C(Cl)c3ccccc3CC2)cc1	nt	nt	nt	6	nt	nt
CC(=O)OC1CC2(C)C(=NO)CCC2C2CCc3cc(O)ccc3C12 (stereo not given)	nt	nt	nt	-3	nt	nt
CCOc1cc(C=Nn2cnnc2)ccc1OS(=O)(=O)c1ccc(C)cc1	nt	nt	nt	6	nt	nt
CCCCNC(=S)N(CCN(CC)CC)Cc1cc2cc3c(cc2[nH]c1=O)OCCO3	22	-2	18*	-110	-6	-9
Cc1cccc(NS(=O)(=O)c2cc3c(cc2C)N(C)CCO3)c1	14	6	65*	4	-2	2
O=C(Cc1ccc(Cl)cc1)N/N=C/c1cccc(O)c1	-6	2	18*	nt	-4	4
CN(C1=C(N2CCOCC2)C(=O)c2ccccc2C1=O)c1ccccc1	27	-91	62*	7	6	3
O=C(Nc1nc2c(s1)CCCC2)Oc1ccccc1	-5	4	28*	1	3	1
CC(=NNC(=O)C1COc2ccccc2O1)c1ccc(Cl)s1 (stereo not given)	nt	nt	nt	2	nt	nt
